# Assay results taken from ChEMBL document CHEMBL1811897, “Nicotinic acetylcholine receptor efficacy and pharmacological properties of 3-(substituted phenyl)-2β-substituted tropanes” (J Med Chem, 2010).
# pIC50: −log10 of the molar value. The source made the active and inactive calls.
# How the values were obtained:
# [1] = target: T1, Neuronal acetylcholine receptor; alpha4/beta2 (Homo sapiens, UniProt P17787+P43681); assay: Antagonist activity against human alpha4beta2 nAChR in SHEP1 cells assessed as inhibition of carbamylcholine induced 86Rb+ efflux; assay type: functional, cell-based
# In short: (§1)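 86Rb+ efflux was evoked by carbamylcholine at its EC80–EC90 concentration, with test ligand present. Cells were TE671/RD (α1*), SH-SY5Y (α3β4*) or transfected SH-EP1 (α4β2 or α4β4). For weak antagonists the minimum was fixed at 0%.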
# [2] = target: T2, Acetylcholine receptor; alpha1/beta1/delta/gamma (Homo sapiens, UniProt P02708+P07510+P11230+Q07001); assay: Antagonist activity against human muscle-type alpha1beta1gammadelta nAChR in TE671/RD cells assessed as inhibition of carbamylcholine induced 86Rb+ efflux; assay type: functional, cell-based; in short: as §1
# [3] = target: Sodium-dependent dopamine transporter (Homo sapiens, UniProt Q01959); assay: Inhibition of human DAT expressed in HEK293 cells assessed as inhibition of [3H]DA reuptake after 10 mins by scintillation counting; assay type: cell-based
# [4] = target: Sodium-dependent serotonin transporter (Homo sapiens, UniProt P31645); assay: Inhibition of human SERTexpressed in HEK293 cells assessed as inhibition of [3H]5HT reuptake after 10 mins by scintillation counting; assay type: cell-based
# [5] = system: Mus musculus; assay: Antipyretic activity against nicotine-induced hypothermia in ICR mouse assessed as change in rectal temperature dministered subcutaneously 15 mins prior to nicotine challenge and measured after 30 mins of 2.5 mg/kg nicotine challenge; assay type: functional, organism-based; set-up: dose 2.5 mg/kg, route subcutaneous
# In short: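 Male ICR mice (20–25 g) were pretreated with saline or test drug 15 min before s.c. nicotine at 2.5 mg/kg. Rectal temperature was read by thermistor probe (24 mm insertion) just before and 30 min after nicotine, and the change was taken. Ambient temperature was 21–24 °C. AD50 with confidence limits came from ≥4 doses and ≥8 mice per dose.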
# [6] = system: Mus musculus; assay: Inhibition of nicotine-induced hypolocomotion in ICR mouse assessed as number of photocell interruption dministered subcutaneously 15 mins prior to nicotine challenge and measured after 5 mins of […] nicotine challenge; assay type: functional, organism-based; set-up: dose 1.5 mg/kg, route subcutaneous
# [7] = target: T1, Neuronal acetylcholine receptor; alpha4/beta2; assay: Agonist activity at human alpha4beta2 nAChR in SHEP1 cells assessed as 86Rb+ efflux at 5 nM to 100 uM; assay type: functional, cell-based
# In short: (§2)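 Test ligands were applied alone at ~5 nM to 100 μM in 86Rb+ efflux assays. Cells were TE671/RD (endogenous muscle-type α1*), SH-SY5Y (endogenous α3β4*) or transfected SH-EP1 (human α4β2 or α4β4). Non-specific efflux was subtracted. Intrinsic activity was normalized to specific efflux, defined as efflux with fully efficacious carbamylcholine minus efflux with buffer alone.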
# [8] = system: Mus musculus; assay: Inhibition of nicotine-induced antinociception activity in ICR mouse assessed as paw licking and jumping latency dministered subcutaneously 15 mins prior to nicotine challenge and measured after 5 mins of 2.5 mg/kg nicotine challenge by hot plate test; assay type: functional, organism-based; set-up: dose 2.5 mg/kg, route subcutaneous
# In short: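 Hot plate was held at 55 °C with a 40 s cutoff. End-point was paw lick or jump. Control latency was measured twice, ≥10 min apart. Response was calculated as %MPE. Groups of 8–12; AD50 from ≥4 doses.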
# [9] = target: Sodium-dependent noradrenaline transporter (Homo sapiens, UniProt P23975); assay: Inhibition of human NET expressed in HEK293 cells assessed as inhibition of [3H]NE reuptake after 10 mins by scintillation counting; assay type: cell-based
# [10] = target: T3, Neuronal acetylcholine receptor; alpha4/beta4 (Homo sapiens, UniProt P30926+P43681); assay: Agonist activity against human alpha4beta4 nAChR in SHEP1 cells assessed as 86Rb+ efflux at 5 nM to 100 uM; assay type: functional, cell-based; in short: as §2
# [11] = target: T2, Acetylcholine receptor; alpha1/beta1/delta/gamma; assay: Agonist activity at human muscle-type alpha1beta1gammadelta nAChR in TE671/RD cells assessed as 86Rb+ efflux at 5 nM to 100 uM; assay type: functional, cell-based; in short: as §2
# [12] = system: Mus musculus; assay: Inhibition of nicotine-induced conditioned place preference in ICR mouse assessed as activity count and time spent in chamberdministered subcutaneously 15 mins prior to 0.5 mg/kg nicotine challenge up to 4 days using photosensors; assay type: functional, organism-based; set-up: dose 0.5 mg/kg, route subcutaneous
# In short: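 Unbiased three-compartment CPP in male ICR mice. Day 1: 5 min confinement to the middle compartment, then 15 min free access; mice were grouped by equal bias. Days 2–4: vehicle or test drug s.c. 15 min before nicotine (0.5 mg/kg s.c.) in the paired side, with saline on the opposite side, 20 min sessions. Day 5: drug-free test with photosensor recording. AD50 from ≥3 doses, ≥8 mice per dose.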
# [13] = target: Cannabinoid receptor 1 (Homo sapiens) (UniProt P21554); assay: Positive allosteric modulator activity at CB1 receptor
# [14] = system: Mus musculus; assay: Inhibition of nicotine-induced antinociception activity in ICR mouse assessed as latency to remove tail administered subcutaneously 15 mins prior to nicotine challenge and measured after 5 mins of 2.5 mg/kg nicotine challenge by tail-flick test; assay type: functional, organism-based; set-up: dose 2.5 mg/kg, route subcutaneous
# In short: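 Radiant heat was aimed at the upper tail, with a 10 s cutoff. Baseline latency was 2–4 s for each mouse. Response was expressed as %MPE. AD50 with confidence limits came from ≥4 doses and ≥8 mice per dose.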
# [15] = target: T3, Neuronal acetylcholine receptor; alpha4/beta4; assay: Antagonist activity against human alpha4beta4 nAChR in SHEP1 cells assessed as inhibition of carbamylcholine induced 86Rb+ efflux; assay type: functional, cell-based; in short: as §1
# Sodium-dependent dopamine transporter, sequence (Q01959 whole entry): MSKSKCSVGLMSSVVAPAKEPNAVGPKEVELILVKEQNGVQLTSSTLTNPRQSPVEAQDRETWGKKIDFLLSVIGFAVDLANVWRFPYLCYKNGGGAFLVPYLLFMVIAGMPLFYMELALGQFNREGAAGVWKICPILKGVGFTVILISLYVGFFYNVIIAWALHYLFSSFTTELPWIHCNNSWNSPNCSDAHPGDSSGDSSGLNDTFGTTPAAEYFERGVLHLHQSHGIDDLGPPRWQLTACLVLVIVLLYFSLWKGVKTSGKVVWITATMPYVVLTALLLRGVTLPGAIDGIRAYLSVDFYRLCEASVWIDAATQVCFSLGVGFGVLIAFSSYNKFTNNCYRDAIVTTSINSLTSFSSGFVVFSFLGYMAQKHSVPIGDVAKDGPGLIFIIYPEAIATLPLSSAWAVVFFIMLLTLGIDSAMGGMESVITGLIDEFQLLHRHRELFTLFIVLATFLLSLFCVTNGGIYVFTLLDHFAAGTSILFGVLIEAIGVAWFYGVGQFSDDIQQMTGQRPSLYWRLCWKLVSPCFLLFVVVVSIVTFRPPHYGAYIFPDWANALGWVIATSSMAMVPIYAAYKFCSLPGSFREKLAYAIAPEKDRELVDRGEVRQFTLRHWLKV
# T2 sequence (P02708 whole entry): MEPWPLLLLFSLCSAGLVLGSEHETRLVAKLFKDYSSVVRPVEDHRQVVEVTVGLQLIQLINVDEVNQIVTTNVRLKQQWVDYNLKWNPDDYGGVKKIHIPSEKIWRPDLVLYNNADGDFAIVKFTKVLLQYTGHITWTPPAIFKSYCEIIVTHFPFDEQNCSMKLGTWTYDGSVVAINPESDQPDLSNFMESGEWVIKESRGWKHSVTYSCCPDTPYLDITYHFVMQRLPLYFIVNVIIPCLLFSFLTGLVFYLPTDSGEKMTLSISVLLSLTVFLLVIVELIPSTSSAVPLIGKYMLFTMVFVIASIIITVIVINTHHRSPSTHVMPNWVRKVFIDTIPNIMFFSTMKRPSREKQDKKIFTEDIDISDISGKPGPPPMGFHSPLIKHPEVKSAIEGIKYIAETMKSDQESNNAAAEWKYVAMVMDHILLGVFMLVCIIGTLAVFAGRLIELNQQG
# T2 sequence (P07510 whole entry): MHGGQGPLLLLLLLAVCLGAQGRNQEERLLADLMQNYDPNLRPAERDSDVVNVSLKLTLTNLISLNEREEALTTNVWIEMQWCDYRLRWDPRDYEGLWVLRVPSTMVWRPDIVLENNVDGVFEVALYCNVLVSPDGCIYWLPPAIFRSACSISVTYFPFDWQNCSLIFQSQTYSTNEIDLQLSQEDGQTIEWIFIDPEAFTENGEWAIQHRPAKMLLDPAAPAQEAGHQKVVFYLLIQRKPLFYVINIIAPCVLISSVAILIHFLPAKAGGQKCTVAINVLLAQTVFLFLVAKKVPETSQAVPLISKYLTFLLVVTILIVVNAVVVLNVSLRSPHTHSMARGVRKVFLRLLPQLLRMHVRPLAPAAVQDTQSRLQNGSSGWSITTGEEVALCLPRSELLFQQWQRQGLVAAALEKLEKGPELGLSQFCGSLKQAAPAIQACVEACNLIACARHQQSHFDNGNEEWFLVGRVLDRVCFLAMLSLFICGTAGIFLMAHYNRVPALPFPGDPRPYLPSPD
# T2 sequence (P11230 whole entry): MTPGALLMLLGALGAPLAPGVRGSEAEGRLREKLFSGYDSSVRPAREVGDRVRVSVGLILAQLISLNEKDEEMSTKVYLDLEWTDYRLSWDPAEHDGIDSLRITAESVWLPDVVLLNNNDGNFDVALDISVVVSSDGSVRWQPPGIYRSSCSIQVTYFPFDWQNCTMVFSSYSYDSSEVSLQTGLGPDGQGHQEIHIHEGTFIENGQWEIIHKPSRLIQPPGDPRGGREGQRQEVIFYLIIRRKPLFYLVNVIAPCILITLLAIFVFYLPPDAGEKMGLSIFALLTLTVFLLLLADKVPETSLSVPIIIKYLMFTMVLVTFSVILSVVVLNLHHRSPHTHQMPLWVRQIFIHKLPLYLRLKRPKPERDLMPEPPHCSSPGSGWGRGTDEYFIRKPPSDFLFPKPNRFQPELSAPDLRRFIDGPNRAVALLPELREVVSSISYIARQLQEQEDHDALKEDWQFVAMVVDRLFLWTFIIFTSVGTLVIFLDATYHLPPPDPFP
# T2 sequence (Q07001 whole entry): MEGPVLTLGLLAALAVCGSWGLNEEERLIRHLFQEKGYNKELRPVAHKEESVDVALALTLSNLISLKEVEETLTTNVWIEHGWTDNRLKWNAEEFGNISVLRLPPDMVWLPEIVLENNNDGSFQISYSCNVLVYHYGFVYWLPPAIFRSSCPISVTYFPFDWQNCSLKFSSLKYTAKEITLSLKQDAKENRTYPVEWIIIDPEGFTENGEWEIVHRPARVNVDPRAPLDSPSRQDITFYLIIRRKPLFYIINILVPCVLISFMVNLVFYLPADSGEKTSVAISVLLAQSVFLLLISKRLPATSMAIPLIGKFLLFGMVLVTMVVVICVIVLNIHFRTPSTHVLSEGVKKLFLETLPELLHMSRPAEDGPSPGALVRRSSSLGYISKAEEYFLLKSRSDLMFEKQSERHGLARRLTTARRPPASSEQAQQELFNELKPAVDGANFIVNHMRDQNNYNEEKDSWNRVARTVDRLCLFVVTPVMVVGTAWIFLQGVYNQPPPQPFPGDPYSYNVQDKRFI
# Sodium-dependent serotonin transporter, sequence (P31645 whole entry): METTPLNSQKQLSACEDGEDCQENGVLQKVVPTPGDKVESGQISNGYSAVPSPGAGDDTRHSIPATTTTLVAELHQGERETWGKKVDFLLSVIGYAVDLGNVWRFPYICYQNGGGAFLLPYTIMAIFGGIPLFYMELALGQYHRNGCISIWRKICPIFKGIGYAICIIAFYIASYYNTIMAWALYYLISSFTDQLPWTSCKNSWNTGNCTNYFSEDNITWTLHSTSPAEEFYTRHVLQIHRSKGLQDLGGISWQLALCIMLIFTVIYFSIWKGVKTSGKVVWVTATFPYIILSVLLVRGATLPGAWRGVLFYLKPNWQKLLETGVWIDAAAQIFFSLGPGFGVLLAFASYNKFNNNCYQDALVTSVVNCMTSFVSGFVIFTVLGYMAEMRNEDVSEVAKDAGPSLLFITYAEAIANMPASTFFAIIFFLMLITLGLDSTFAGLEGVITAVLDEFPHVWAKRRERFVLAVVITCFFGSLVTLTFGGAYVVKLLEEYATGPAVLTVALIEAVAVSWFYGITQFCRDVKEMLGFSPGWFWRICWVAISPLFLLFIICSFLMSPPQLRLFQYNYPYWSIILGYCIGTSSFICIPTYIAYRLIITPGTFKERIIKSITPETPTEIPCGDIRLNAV
# T3 sequence (P30926 whole entry): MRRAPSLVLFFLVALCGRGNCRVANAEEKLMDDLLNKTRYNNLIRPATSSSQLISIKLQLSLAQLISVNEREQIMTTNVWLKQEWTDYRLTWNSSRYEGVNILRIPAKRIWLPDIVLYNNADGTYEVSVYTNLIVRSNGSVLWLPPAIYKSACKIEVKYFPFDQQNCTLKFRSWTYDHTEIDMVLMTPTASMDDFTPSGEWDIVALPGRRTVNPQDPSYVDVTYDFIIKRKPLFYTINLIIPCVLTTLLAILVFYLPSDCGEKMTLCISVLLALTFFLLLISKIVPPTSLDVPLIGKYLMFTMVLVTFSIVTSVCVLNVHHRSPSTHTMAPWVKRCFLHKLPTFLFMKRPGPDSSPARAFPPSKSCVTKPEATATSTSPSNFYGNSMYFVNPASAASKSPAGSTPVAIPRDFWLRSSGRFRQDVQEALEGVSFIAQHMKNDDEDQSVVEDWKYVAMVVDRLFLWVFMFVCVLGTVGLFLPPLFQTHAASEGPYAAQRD
# T3 sequence (P43681 whole entry): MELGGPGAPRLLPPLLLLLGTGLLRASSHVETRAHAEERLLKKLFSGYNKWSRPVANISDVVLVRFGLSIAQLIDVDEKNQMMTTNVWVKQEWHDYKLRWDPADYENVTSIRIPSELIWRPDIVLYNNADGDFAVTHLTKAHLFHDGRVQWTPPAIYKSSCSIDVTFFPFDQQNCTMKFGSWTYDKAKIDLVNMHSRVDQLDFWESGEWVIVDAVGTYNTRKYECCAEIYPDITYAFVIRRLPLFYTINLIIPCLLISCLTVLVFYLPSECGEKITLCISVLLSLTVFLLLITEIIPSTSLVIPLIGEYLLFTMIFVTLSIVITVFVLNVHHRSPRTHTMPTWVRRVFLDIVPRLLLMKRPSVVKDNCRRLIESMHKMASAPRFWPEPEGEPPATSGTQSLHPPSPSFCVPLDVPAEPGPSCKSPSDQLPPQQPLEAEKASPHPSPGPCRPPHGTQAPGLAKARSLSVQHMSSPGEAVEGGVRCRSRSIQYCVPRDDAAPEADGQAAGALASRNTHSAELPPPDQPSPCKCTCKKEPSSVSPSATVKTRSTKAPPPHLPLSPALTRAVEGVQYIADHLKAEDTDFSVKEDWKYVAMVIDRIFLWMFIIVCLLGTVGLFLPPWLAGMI
# T1 sequence (P17787 whole entry): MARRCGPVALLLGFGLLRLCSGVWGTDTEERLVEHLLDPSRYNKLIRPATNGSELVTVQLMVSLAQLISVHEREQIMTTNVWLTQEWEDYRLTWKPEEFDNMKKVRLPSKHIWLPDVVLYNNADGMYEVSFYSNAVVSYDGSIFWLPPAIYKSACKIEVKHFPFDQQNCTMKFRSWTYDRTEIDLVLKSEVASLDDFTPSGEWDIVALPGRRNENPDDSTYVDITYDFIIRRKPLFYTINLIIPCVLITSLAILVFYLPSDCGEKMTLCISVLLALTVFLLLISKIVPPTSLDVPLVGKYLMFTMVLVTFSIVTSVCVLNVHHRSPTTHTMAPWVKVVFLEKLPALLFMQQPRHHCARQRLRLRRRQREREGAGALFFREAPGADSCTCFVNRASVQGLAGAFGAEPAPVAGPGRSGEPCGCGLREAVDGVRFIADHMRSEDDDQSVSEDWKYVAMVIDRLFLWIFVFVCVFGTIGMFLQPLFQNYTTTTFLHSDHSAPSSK
# T1 sequence (P43681 whole entry): as the sequence (P43681 whole entry) above
structure (smiles),measurement,setting,value
Cc1ccc([C@H]2C[C@@H]3CC[C@H]([C@H]2c2cc(-c4ccc(Cl)cc4)no2)N3C)cc1,pIC50,[1],3.03
same,pIC50,[2],4.02
same,pIC50,[3],7.96
same,pIC50,[4],< 4.00
same,IC50,[5],> 20 mg/kg
same,IC50,[6],8.7 mg/kg
same,Activity,[7],inactive
same,IC50,[8],> 20 mg/kg
same,pIC50,[9],6.51
same,Activity,[10],inactive
same,Activity,[11],inactive
same,IC50,[12],0.013 mg/kg
same,Activity,[13],Active
same,IC50,[14],> 20 mg/kg
same,pIC50,[15],4.24
